Data set [1] has as its system K562. The experiment in a line: Induction of fetal heamoglobin level in human K562 cells assessed as increase in enhanced-GFP expression under the control of gamma-globin promoter at 5 to 100 uM after 5 days by flow cytometry. It counts as functional, cell-based. An outline of the steps: (§1)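 Stable reporter line K562::∆Gγ-Aγ EGFP, carrying the EGFP gene under a γ-globin promoter within the intact human β-globin locus. Compounds tested at 5-100 µM. Read-out is EGFP expression as fold change relative to untreated, with % cell viability measured alongside. Hemin 50 µM and cisplatin 10 µM serve as reference inducers, with a DMSO vehicle control. Values are mean ± SD of three independent experiments.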
Background: A flow cytometer gives signals particle by particle.

Data set [2] can be described thus: Cytotoxicity against human K562 cells assessed as cell viability at 5 uM. It is filed as cell-based. The settings on record: read-out: Activity. An outline of the steps:
as §1

For data set [3], the system named is K562. In words: Induction of fetal heamoglobin level in human K562 cells assessed as increase in enhanced GFP expression under the control of gamma-globin promoter at 5 uM after 5 days by flow cytometry. It is filed as functional. An outline of the steps: as §1
The subject of data set [4] is K562. In words: Induction of fetal heamoglobin level in human K562 cells assessed as increase in enhanced GFP expression under the control of gamma-globin promoter after 5 days by flow cytometry. It counts as functional, cell-based. An outline of the steps: as §1
Data set [5] concerns K562. The experiment in a line: Induction of fetal heamoglobin level in human K562 cells assessed as increase in enhanced-GFP expression under the control of gamma-globin promoter at 20 uM after 5 days by flow cytometry. It is filed as functional. An outline of the steps:
as §1

The nature of data set [6]: Cytotoxicity against human K562 cells assessed as cell viability at 20 uM. Particulars: read-out: Activity. It counts as cell-based. An outline of the steps: as §1
A short description of data set [7]: Cytotoxicity against human K562 cells assessed as cell viability at 30 uM. It is filed as cell-based. Particulars: read-out: Activity. An outline of the steps:
as §1

In data set [8] the test system is K562. The experiment in a line: Induction of fetal heamoglobin level in human K562 cells assessed as increase in enhanced-GFP expression under the control of gamma-globin promoter at 30 uM after 5 days by flow cytometry. It is filed as functional. In short, it runs like this:
as §1

The source made the active and inactive calls. The calls are words filed in the database; no cut-off is given here.

With `C=C1CC[C@H]2C(C)(C)CCC[C@]2(C)[C@H]1/C=C/C1=CCOC1=O` [VILLOSIN], in the data set on K562 [1], the outcome was inactive. Besides, the viability at 5 µM in data set [2] amounted to 88.9%. Besides, in the data set with K562 [3], the “fold change (FC)” value was 1.

Consider `C=C1CC[C@H]2C(C)(C)C(=O)CC[C@]2(C)[C@H]1/C=C/C1=CCOC1=O` [CURCUCOMOSIN A], for which the outcome in the data set with K562 [1] was inactive. Besides, the viability at 5 µM in data set [2] turned out to be 85.8%. In addition, in the data set with K562 [3], the “fold change (FC)” value is 1.

Turning to `C=C1CC[C@H]2C(C)(C)CCC[C@]2(C)[C@H]1C/C=C1/C(=O)OC[C@@H]1O` [ISOCORONARIN D], the Activity result in the data set on K562 [4] was “Dose-dependent effect”. In the data set with K562 [5], the “fold change (FC)” value is 1.6. In addition, in data set [6], the viability at 20 µM was 80.7%.

With `C=C1CC[C@H]2C(C)(C)CCC[C@]2(C)[C@H]1/C=C/C1=C(O)COC1=O` [ZERUMIN], the result in the data set on K562 [1] was inactive. For the same molecule, in data set [2], the viability at 5 µM was found to be 87.5%. Besides, the “fold change (FC)” value with K562 [3] amounted to 1.

Take `C=C1CC[C@H]2C(C)(C)CCC[C@]2(C)[C@H]1/C=C/c1ccoc1` [CORONARIN E]: in the data set on K562 [1], the outcome was inactive. Further, the viability at 5 µM in data set [2] turned out to be 87.2%. In the data set on K562 [3], the “fold change (FC)” value worked out at 0.7.

For the molecule `C=C1CC[C@H]2C(C)(C)[C@@H](O)CC[C@]2(C)[C@H]1/C=C/C1=CCOC1=O` [CURCUCOMOSIN B], the outcome in the data set with K562 [1] was inactive. In addition, the viability at 5 µM in data set [2] was 87.7%. Moreover, the “fold change (FC)” value in the data set on K562 [3] is on record as 1.

With `C=C1CC[C@H]2C(C)(C)CCC[C@]2(C)[C@H]1C[C@@H](O)C1=CCOC1=O` [CURCUCOMOSIN C], the viability at 30 µM in data set [7] came out at 75.8%. In the data set with K562 [8], the “fold change (FC)” value is 1.2.

Values taken from ChEMBL document CHEMBL1157079, “Labdane diterpenes from the aerial parts of Curcuma comosa enhance fetal hemoglobin production in an erythroid cell line” (J Nat Prod, 2010).
